The text below walks through data of PubChem BioAssay.

Test [1] in a line: RPL19A-GFP modulators, yeast TOR pathway, confirmation, cell-based, S. cerevisiae, flow cytometry, cherry picks, mother/daughter gates (AID 2270;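 active means GFP response below 50% of the DMSO control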). The note with it: S. cerevisiae RPL19A-GFP strain, 3 h, at 10 µM, stronger effect = lower value, 100 = same GFP as DMSO wells. (In general: A flow cytometer gives signals particle by particle.)
Test [2] is described as follows: LAP4-GFP expression modulators in yeast, confirmation, cell-based, cherry picks, flow cytometry, mother/daughter gates (AID 2271;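 active means GFP response above 150% of the DMSO control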;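 further: ratio of sample to DMSO plate mean so 100% equals DMSO level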). The note with it: S. cerevisiae LAP4-GFP strain, 3 h, at 10 µM, stronger effect = higher value, 100 means same as DMSO control. A digest of the protocol:
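System: Alexa 633-stained baker's yeast GFP-fusion strain / Medium: synthetic complete (SC) yeast growth medium / Doses: compound at 10 µM, single point / Times: 3 h treatment at 30 °C with rotation / Detection: HT flow cytometry, GFP fluorescence channel / Benchmarks: DMSO-only negative wells, rapamycin 400 ng/mL positive wells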

A short description of test [3]: modulators of MEP2-GFP levels in yeast, confirmation, S. cerevisiae, flow cytometry GFP, cherry picks (AID 2272;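 active means GFP response above 150% of the DMSO control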;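 further: ratio of well signal to plate DMSO mean so 100% equals DMSO level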). The note with it: S. cerevisiae MEP2-GFP strain, 3 h, at 10 µM, stronger effect = higher value.
The nature of test [4]: AGP1-GFP expression modulators, hit retest, confirmation, cell-based, flow cytometry, S. cerevisiae, cherry picks (AID 2273).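 Further: median GFP channel fluorescence over the whole cell population gate.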 To be noted: S. cerevisiae AGP1-GFP strain, 3 h, at 10 µM.
A short description of test [5]: modulators of CIT2-GFP expression in yeast, confirmation, S. cerevisiae, GFP fusion, cherry picks, mother/daughter gates (AID 2274). To be noted: S. cerevisiae CIT2-GFP strain, flow cytometry, 3 h, at 10 µM, stronger effect = higher value.
Where [6] appears, read: measured here: daughter cell gate.
The mark [7] stands for this setting: measured here: mother cell gate.
The mark [8] stands for this setting: measured here: daughter cell gate response.
Setting [9] is: measured here: mother cell gate response.

The source made the active and inactive calls.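 How the source made its calls, unless noted: active means GFP response above 150% of the DMSO level; inconclusive means fewer than 70 events counted for a yeast strain; inactive means the rest.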

Take `COc1ccc(CCNC2=C(Cl)C(=O)N(CCc3ccccc3)C2=O)cc1OC`: the GFP response vs DMSO in test [1] is 101% (inactive); in test [1] (setting [6]), 102%; in test [1] (setting [7]) it was 102%; in test [3], 102% (inactive). The values for the GFP response relative to DMSO in test [2], in test [2] (setting [8]) and in test [2] (setting [9]) were 103% (inactive), 105% and 103%, respectively. For the same compound, the GFP response, % of DMSO in test [4] is 97.4% (inactive); in test [5], 107% (inactive); in test [5] (setting [6]), 99.7%; in test [5] (setting [7]) it was 103%.
As to `O=[N+]([O-])c1ccc(S(=O)(=O)c2ccccc2)nc1`, the GFP response vs DMSO in test [1] was 84.5% (inactive); in test [1] (setting [6]), 96.4%; in test [1] (setting [7]), 77.4%; in test [3], 126% (inactive). Moreover, the GFP response relative to DMSO is 176% (active) in test [2], 156% in test [2] (setting [8]) and 174% in test [2] (setting [9]). In addition, the GFP response, % of DMSO in test [4] was 114% (inactive); in test [5] it was 108% (inactive); in test [5] (setting [6]) it was 131%; in test [5] (setting [7]) it was 91.5%.
In the case of `Cc1oc2c(CN3CCCC(C)C3)c(O)ccc2c(=O)c1-c1ccccc1` (centres undefined), the GFP response vs DMSO in test [1] is 102% (inactive); in test [1] (setting [6]) it was 102%; in test [1] (setting [7]), 104%; in test [3], 141% (inactive). Moreover, the GFP response relative to DMSO is 143% (inactive) in test [2], 151% in test [2] (setting [8]) and 141% in test [2] (setting [9]). The GFP response, % of DMSO in test [4] was 107% (inactive); in test [5], 147% (inactive); in test [5] (setting [6]) it was 152%; in test [5] (setting [7]), 143%.
For `O=C(OC(c1ccc(NS(=O)(=O)c2ccccc2)cc1)(C(F)(F)F)C(F)(F)F)c1ccccc1`, the GFP response vs DMSO in test [1] was 100% (inactive); in test [1] (setting [6]), 101%; in test [1] (setting [7]), 100%; in test [3] it was 110% (inactive). For the same compound, the GFP response relative to DMSO was 94.9% (inactive) in test [2], 95.1% in test [2] (setting [8]) and 95.1% in test [2] (setting [9]). For the same compound, the GFP response, % of DMSO in test [4] is 104% (inactive); in test [5] it was 92.2% (inactive); in test [5] (setting [6]) it was 95.2%; in test [5] (setting [7]), 91.8%.
With `CCc1noc(C)c1C(=O)Nc1nc2ccc(OC)cc2s1`, the GFP response vs DMSO in test [1] was 91.8% (inactive); in test [1] (setting [6]), 92.7%; in test [1] (setting [7]), 92.5%; in test [3], 99.3% (inactive). For the same compound, the GFP response relative to DMSO is 108% (inactive) in test [2], 108% in test [2] (setting [8]) and 111% in test [2] (setting [9]). The GFP response, % of DMSO in test [4] is 95.5% (inactive); in test [5], 90.3% (inactive); in test [5] (setting [6]), 92.3%; in test [5] (setting [7]) it was 90.4%.
Regarding `COC(=O)c1ccc(/C=C/C(=O)c2ccc(OC)c(OC)c2)cc1`, the GFP response vs DMSO is 101% (inactive) in test [1], 101% in test [1] (setting [6]), 99.6% in test [1] (setting [7]) and 104% (inactive) in test [3]. Also, the figures for the GFP response relative to DMSO in test [2], in test [2] (setting [8]) and in test [2] (setting [9]) were 113% (inactive), 110% and 117%, respectively. Also, the GFP response, % of DMSO in test [4] is 102% (inactive); in test [5], 104% (inactive); in test [5] (setting [6]), 106%; in test [5] (setting [7]) it was 102%.
With `C=CCNC(=O)/C(=C\c1ccc(OC)cc1)NC(=O)c1ccc([N+](=O)[O-])cc1`, the GFP response vs DMSO in test [1] is 97.4% (inactive); in test [1] (setting [6]), 97.6%; in test [1] (setting [7]), 98.7%; in test [3], 96.6% (inactive). Further, the values for the GFP response relative to DMSO in test [2], in test [2] (setting [8]) and in test [2] (setting [9]) were 97.3% (inactive), 99.7% and 96.2%, respectively. In addition, the GFP response, % of DMSO in test [4] is 100% (inactive); in test [5] it was 108% (inactive); in test [5] (setting [6]), 108%; in test [5] (setting [7]) it was 110%.
Regarding `COc1cc(/C=N/Nc2nc(C)cc(=O)[nH]2)ccc1O`, the GFP response vs DMSO was 100% (inactive) in test [1], 104% in test [1] (setting [6]), 98.8% in test [1] (setting [7]) and 106% (inactive) in test [3]. For the same compound, the results for the GFP response relative to DMSO in test [2], in test [2] (setting [8]) and in test [2] (setting [9]) were 87.2% (inactive), 89.3% and 86.7%, respectively. The GFP response, % of DMSO in test [4] is 105% (inactive); in test [5], 117% (inactive); in test [5] (setting [6]), 121%; in test [5] (setting [7]), 115%.
For `O=C(c1ccccc1)N1CCN(c2ccccc2F)CC1`, the GFP response vs DMSO is 101% (inactive) in test [1], 102% in test [1] (setting [6]), 99.6% in test [1] (setting [7]) and 103% (inactive) in test [3]. Further, the GFP response relative to DMSO was 105% (inactive) in test [2], 104% in test [2] (setting [8]) and 96.4% in test [2] (setting [9]). For the same compound, the GFP response, % of DMSO in test [4] was 99.1% (inactive); in test [5] it was 95.8% (inactive); in test [5] (setting [6]) it was 97.6%; in test [5] (setting [7]), 90.4%.
Consider `Cc1cc(NC(=O)c2cc3ccccc3o2)ccc1NC(=O)c1ccccc1`, for which the GFP response vs DMSO in test [1] was 98.4% (inactive); in test [1] (setting [6]), 97.4%; in test [1] (setting [7]), 99.8%; in test [3], 102% (inactive). For the same compound, the GFP response relative to DMSO in test [2] is 95.4% (inactive); in test [2] (setting [8]), 94.4%; in test [2] (setting [9]) it was 96.1%. Besides, the GFP response, % of DMSO was 95.4% (inactive) in test [4], 101% (inactive) in test [5], 101% in test [5] (setting [6]) and 99.7% in test [5] (setting [7]).
With `CCOc1cc(/C=C2\N=C(C)OC2=O)cc(Cl)c1OCC(=O)OC`, the GFP response vs DMSO in test [1] was 105% (inactive); in test [1] (setting [6]) it was 106%; in test [1] (setting [7]) it was 101%; in test [3], 101% (inactive). Moreover, the figures for the GFP response relative to DMSO in test [2], in test [2] (setting [8]) and in test [2] (setting [9]) were 122% (inactive), 120% and 125%, respectively. Besides, the GFP response, % of DMSO is 92.4% (inactive) in test [4], 93% (inactive) in test [5], 95.6% in test [5] (setting [6]) and 90.7% in test [5] (setting [7]).
On to `O=C(N/N=C/c1c(Cl)cccc1Cl)c1cccc(F)c1`, for which the GFP response vs DMSO was 95.6% (inactive) in test [1], 95.3% in test [1] (setting [6]), 94% in test [1] (setting [7]) and 103% (inactive) in test [3]. Also, the GFP response relative to DMSO in test [2] is 92.9% (inactive); in test [2] (setting [8]), 94.4%; in test [2] (setting [9]), 93.4%. Further, the GFP response, % of DMSO was 97.5% (inactive) in test [4], 97.2% (inactive) in test [5], 99.3% in test [5] (setting [6]) and 97.1% in test [5] (setting [7]).
For `O=C(Nc1ccc(Cl)cc1Cl)c1cccc(N2C(=O)C=CC2=O)c1`, the GFP response vs DMSO in test [1] is 76.5% (inactive); in test [1] (setting [6]), 70.3%; in test [1] (setting [7]), 65.5%; in test [3] it was 111% (inactive). For the same compound, the GFP response relative to DMSO in test [2] was 204% (active); in test [2] (setting [8]), 123%; in test [2] (setting [9]), 179%. For the same compound, the GFP response, % of DMSO in test [4] was 99.1% (inactive); in test [5], 96.9% (inactive); in test [5] (setting [6]), 105%; in test [5] (setting [7]), 80.7%.
As for `CC(=O)NN1C(=O)/C(=C/c2ccc(Br)o2)SC1=S`, the GFP response vs DMSO was 103% (inactive) in test [1], 101% in test [1] (setting [6]), 102% in test [1] (setting [7]) and 139% (inactive) in test [3]. Besides, the figures for the GFP response relative to DMSO in test [2], in test [2] (setting [8]) and in test [2] (setting [9]) were 128% (inactive), 122% and 126%, respectively. Also, the GFP response, % of DMSO in test [4] was 111% (inactive); in test [5] it was 153% (active); in test [5] (setting [6]), 150%; in test [5] (setting [7]), 150%.
